Experimental data taken from PMC3131534 (Chemistry & biology, 2011).

Legend:
[1] = target: T1, endogenous SENP6 (Homo sapiens, UniProt Q9GZR1); test: Cell lysate treatment, competition of HA-SUMO2vme labeling; type: binding; settings: treatment of cell lysates
T1 sequence (Q9GZR1 1-1112): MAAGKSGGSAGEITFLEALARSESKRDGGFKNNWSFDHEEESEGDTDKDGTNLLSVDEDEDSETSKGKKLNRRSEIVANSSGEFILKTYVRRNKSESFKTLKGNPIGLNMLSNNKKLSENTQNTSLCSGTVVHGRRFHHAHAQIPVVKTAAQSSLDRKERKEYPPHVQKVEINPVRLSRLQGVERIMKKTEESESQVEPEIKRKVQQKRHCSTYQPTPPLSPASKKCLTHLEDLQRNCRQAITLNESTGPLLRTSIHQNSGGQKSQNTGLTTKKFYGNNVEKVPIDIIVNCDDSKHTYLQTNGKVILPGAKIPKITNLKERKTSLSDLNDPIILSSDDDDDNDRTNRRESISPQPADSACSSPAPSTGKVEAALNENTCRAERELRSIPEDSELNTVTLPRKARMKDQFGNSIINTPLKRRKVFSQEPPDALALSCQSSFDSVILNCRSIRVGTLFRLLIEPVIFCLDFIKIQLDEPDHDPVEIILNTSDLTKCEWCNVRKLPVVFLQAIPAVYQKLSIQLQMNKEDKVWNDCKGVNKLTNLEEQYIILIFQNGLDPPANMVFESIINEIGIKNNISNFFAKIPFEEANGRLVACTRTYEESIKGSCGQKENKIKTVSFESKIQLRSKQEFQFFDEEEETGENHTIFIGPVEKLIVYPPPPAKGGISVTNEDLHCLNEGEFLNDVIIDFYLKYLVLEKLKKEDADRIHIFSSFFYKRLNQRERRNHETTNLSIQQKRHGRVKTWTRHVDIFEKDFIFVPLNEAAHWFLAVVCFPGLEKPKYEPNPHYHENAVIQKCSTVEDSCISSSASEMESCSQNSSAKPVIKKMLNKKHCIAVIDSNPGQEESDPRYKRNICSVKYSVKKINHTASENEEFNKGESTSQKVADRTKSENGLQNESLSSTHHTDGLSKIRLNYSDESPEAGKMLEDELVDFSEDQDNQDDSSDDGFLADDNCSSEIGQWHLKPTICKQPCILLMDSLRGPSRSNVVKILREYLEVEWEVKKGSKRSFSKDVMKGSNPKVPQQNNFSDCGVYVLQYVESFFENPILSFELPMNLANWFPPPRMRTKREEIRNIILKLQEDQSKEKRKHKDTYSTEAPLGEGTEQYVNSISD

[2] = test system: DUBs in HEK293 cell lysates; test: Competition of HA-Ubvme probe labeling in HEK293 cell lysates; type: binding, human; settings: Figure S4
[3] = target: T2, endogenous SENP1 (Homo sapiens, UniProt Q9P0U3); test: Cell lysate treatment, competition of HA-SUMO2vme labeling; type: binding; settings: treatment of cell lysates
T2 sequence (Q9P0U3 1-644): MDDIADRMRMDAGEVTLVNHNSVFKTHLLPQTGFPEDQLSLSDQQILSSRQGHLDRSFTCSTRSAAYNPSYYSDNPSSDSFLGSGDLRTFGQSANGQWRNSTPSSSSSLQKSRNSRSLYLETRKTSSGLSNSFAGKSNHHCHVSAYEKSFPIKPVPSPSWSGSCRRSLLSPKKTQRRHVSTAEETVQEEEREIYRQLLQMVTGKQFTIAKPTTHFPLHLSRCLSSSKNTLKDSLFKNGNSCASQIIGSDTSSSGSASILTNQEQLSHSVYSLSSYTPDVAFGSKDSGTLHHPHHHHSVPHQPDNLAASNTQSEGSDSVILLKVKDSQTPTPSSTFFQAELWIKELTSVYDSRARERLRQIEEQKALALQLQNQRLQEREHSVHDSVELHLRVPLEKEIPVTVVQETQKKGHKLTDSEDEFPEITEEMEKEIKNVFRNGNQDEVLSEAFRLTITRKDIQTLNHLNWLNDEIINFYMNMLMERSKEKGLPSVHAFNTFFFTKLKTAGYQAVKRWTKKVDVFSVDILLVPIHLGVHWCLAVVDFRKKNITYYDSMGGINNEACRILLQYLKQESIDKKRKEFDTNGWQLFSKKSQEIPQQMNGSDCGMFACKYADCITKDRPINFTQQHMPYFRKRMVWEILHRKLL

[4] = target: T3, human DUB UCHL3 (Homo sapiens, UniProt P15374); test: Cross-reactivity against purified DUB; type: biochemical; settings: purified enzyme, Figure S4
T3 sequence (P15374 1-230): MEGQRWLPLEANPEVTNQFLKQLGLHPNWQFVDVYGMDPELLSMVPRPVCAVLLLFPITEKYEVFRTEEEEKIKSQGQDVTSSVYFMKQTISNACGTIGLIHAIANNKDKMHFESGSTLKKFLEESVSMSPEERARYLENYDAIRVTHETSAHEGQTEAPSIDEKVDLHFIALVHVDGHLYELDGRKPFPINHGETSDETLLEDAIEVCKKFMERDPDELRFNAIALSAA

[5] = target: T4, human SENP8 (Homo sapiens, UniProt Q96LD8); test: Cross-reactivity against purified deNEDDylase; type: biochemical; settings: purified enzyme, Figure S4
T4 sequence (Q96LD8 1-212): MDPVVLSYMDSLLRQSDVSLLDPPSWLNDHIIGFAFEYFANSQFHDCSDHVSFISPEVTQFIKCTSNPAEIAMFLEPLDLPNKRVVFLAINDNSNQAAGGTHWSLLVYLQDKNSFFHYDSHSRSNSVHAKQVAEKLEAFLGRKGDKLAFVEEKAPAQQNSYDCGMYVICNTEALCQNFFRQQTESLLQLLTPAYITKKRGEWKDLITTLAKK

[6] = test system: ΔNhSENPs1, 2, 5, 6 and 7; test: Fluorogenic substrate screen against the panel of recombinant hSENPs; type: biochemical, human; settings: 50μM inhibitor, 1 hour preincubation, heat map Figure 4
Procedure, shortened: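 Recombinant N-terminally truncated hSENPs were preincubated 1 h at 37 °C with 50 μM inhibitor in 50 mM Tris pH 8.0, 20 mM NaCl, 10 mM DTT. The enzyme level is given only for hSENP1, at 2 μM final. Then 100 nM Ac-QTGG-AFC (SENP1, 2, 5) or Ac-LRGG-AFC (SENP6, 7) was added. AFC release was read at 405/510 nm, 37 °C. Slope (RFU/min) was taken relative to DMSO (100%), averaging independent triplicates.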

[7] = Stability of the epoxide in aqueous media; type: physicochemical; settings: relative to aza-aspartic acid epoxides
[8] = target: T5, ΔNhSENP1 (Homo sapiens, UniProt Q9P0U3); test: ProSUMO processing; type: biochemical; settings: 100nM ΔNhSENP1, 0–100μM compound, 30 min pre-treatment
T5 sequence (Q9P0U3 450-613 limits assumed): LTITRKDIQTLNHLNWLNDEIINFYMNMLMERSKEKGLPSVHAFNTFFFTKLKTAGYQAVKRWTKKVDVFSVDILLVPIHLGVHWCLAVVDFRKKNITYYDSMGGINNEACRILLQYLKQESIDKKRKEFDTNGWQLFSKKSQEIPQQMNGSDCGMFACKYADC
Procedure, shortened: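 ΔNhSENP1 (100 nM) was pretreated with inhibitor for 30 min in 50 mM Tris pH 7.4, 5 mM NaCl, 5 mM DTT (37 °C in methods, room temperature in legend). It then cleaved recombinant hSUMO1 carrying its full pro-sequence and a C-terminal His6 tag for 1 h at 37 °C. Loss of the pro-region and tag was scored as a band shift on SDS-PAGE with Gelcode Blue stain, beside a substrate-only lane.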

[9] = test system: PfSENP1; settings: P. falciparum lysates; ref Ponder et al. Submitted; cited from earlier work

Structure (SMILES) | activity against UCHL3 [4] | activity against hSENP8 [5] | relative inhibitor potency in the fixed concentration screen [6] | further results
O=C(CNC(=O)c1ccc(CNC(=O)c2cccc(C(=O)O)c2)cc1)COC(=O)c1c2ccccc2cc2ccccc12 [VEA401] |  |  |  | block of endogenous SENP6 labeling by HA-SUMO2vme probe [1]: not able to find conditions in which we could treat cell lysates with VEA401 and block labeling of endogenous SENP1 or SENP6; block of DUB labeling by HA-Ubvme probe [2]: did not block labeling of DUBs; block of endogenous SENP1 labeling by HA-SUMO2vme probe [3]: not able to find conditions in which we could treat cell lysates with VEA401 and block labeling of endogenous SENP1 or SENP6
O=C(O)c1cccc(C(=O)NCc2ccc(C(=O)NNC(=O)[C@H]3O[C@@H]3C(=O)N(Cc3cccc4ccccc34)Cc3cccc4ccccc34)cc2)c1 [VEA260] | virtually no activity against either enzyme | virtually no activity against either enzyme |  | stability of the compound [7]: more stable compound; activity in ProSUMO processing assay [8]: retained full activity against hSENP1
O=C(O)CN(NC(=O)c1ccc(CNC(=O)c2cccc(C(=O)O)c2)cc1)C(=O)[C@H]1O[C@@H]1C(=O)N(Cc1cccc2ccccc12)Cc1cccc2ccccc12 [JCP666] |  |  |  | potency against parasite SENP [9]: effectively blocked PfSENP activity

Second part, led by results:

activity against UCHL3 [4] | Structure (SMILES) | activity against hSENP8 [5] | relative inhibitor potency in the fixed concentration screen [6] | further results
only activity against hSENP8 | C[C@H](O)C(NC(=O)[C@H](CCC(N)=O)NC(=O)Cc1ccc(O)c([N+](=O)[O-])c1)C(=O)NCC(=O)NCC(=O)COC(=O)c1c2ccccc2cc2ccccc12 (some centres unmarked) [VEA499] | only activity against hSENP8 | substantially more potent than the tripeptide (VEA498) equivalent | 
only activity against hSENP8 | CC(C)C[C@H](NC(=O)Cc1ccc(O)c([N+](=O)[O-])c1)C(=O)N[C@@H](CCCN=C(N)N)C(=O)NCC(=O)NCC(=O)COC(=O)c1c2ccccc2cc2ccccc12 [VEA561] | only activity against hSENP8 | most potent towards hSENP6 and hSENP7 | 
